Values belong to the compound of their own block, whether it stands above or below them. The source made the active and inactive calls. The calls are words filed in the database; no cut-off is given here.
Experiments:
[1] = biological target: Phosphatidylinositol 5-phosphate 4-kinase type-2 gamma (Homo sapiens) (UniProt Q8TBX8); experiment: Inhibition of PIP4K2C in human SKCO1 cells at 1 uM after 4 hrs using biotin labeled TLVIKEVSSEDIADMHSNLSNYHQYIVK probe by mass-spectrometric analysis relative to control; format: cell-based
[2] = biological target: Serine/threonine-protein kinase Nek8 (Homo sapiens) (UniProt Q86SG6); experiment: Inhibition of NEK8 in human SKCO1 cells at 1 uM after 4 hrs using biotin labeled DLKTQNILLDK probe by mass-spectrometric analysis relative to control; format: cell-based
[3] = biological target: Serine/threonine-protein kinase RIO3 (Homo sapiens) (UniProt O14730); experiment: Inhibition of full length human RIOK3 (1 to 519 residues) expressed in bacterial expression system assessed as enzyme activity at 1 uM by KINOMEScan assay relative to control; design: scale not given: the % may be the effect or the level left
Summary of the method: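 In vitro ATP-site competition binding assay (KinomeScan) across a panel of 456 kinases. Compound was tested at 1 and 10 μM. The read-out is the binding inhibition score relative to control.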

[4] = biological target: Proteasome activator complex subunit 3 (Homo sapiens) (UniProt P61289); experiment: Binding affinity to PSME3 in human NCI-H23 cells at 1 uM by mass spectrometry based pull down assay; format: cell-based
[5] = biological target: DNA mismatch repair protein Msh2 (Homo sapiens) (UniProt P43246); experiment: Binding affinity to MSH2 in human NCI-H358 cells at 1 uM by mass spectrometry based pull down assay; format: cell-based
[6] = biological target: AP2-associated protein kinase 1 (Homo sapiens) (UniProt Q2M2I8); experiment: Binding affinity to AAK1 in human NCI-H23 cells at 1 uM by mass spectrometry based pull down assay; format: cell-based
Summary of the method: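 NCI-H23 or NCI-H358 cells were grown and lysed. Lysates were incubated overnight at 4 °C with 1 μM biotinylated covalent probe or DMSO, then pulled down on streptavidin beads. Proteins were run on polyacrylamide gels and stained with Coomassie. Bands were excised, digested and identified by mass spectrometry.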

[7] = biological target: T1, 80S Ribosome (Homo sapiens) (UniProt P08865+P42677+P62753+P15880+P23396+P61247+P62701+P22090+P46782+P62081+P62241+P46781+P46783+P62280+P25398+P62277+P62263+P62841+P62244+P62249+P08708+P62269+P39019+P60866+P63220+P62266+P62847+P62851+P62854+P62979+P62857+P62273+P62861+P39023+P36578+P46777+Q02878+P18124+P62424+P62917+P32969+P27635+P62906+P62913+P30050+P26373+P40429+P50914+P61313+P18621+Q07020+Q02543+P84098+P46778+P35268+P62829+P62750+P83731+P61254+P61353+P46776+P46779+P47914+P62888+P62899+P62910+P49207+P42766+P18077+Q9Y3U8+P83881+P61927+P61513+P63173+P62891+P62945+P05388+P05386); experiment: Binding affinity to RPS12 in human NCI-H23 cells at 1 uM by mass spectrometry based pull down assay; format: cell-based
[8] = biological target: T-complex protein 1 subunit theta (Homo sapiens) (UniProt P50990); experiment: Binding affinity to CCT8 in human NCI-H358 cells at 1 uM by mass spectrometry based pull down assay; format: cell-based
[9] = biological target: Clathrin heavy chain 1 (Homo sapiens) (UniProt Q00610); experiment: Binding affinity to CLTC in human NCI-H23 cells at 1 uM by mass spectrometry based pull down assay; format: cell-based
[10] = biological target: Transcription intermediary factor 1-beta (Homo sapiens) (UniProt Q13263); experiment: Binding affinity to TRIM28 in human NCI-H358 cells at 1 uM by mass spectrometry based pull down assay; format: cell-based
[11] = biological target: Eukaryotic translation initiation factor 6 (Homo sapiens) (UniProt P56537); experiment: Binding affinity to EIF6 in human NCI-H23 cells at 1 uM by mass spectrometry based pull down assay; format: cell-based
[12] = biological target: T1, 80S Ribosome (Homo sapiens); experiment: Binding affinity to RPL24 in human NCI-H23 cells at 1 uM by mass spectrometry based pull down assay; format: cell-based
[13] = biological target: Mitogen-activated protein kinase 12 (Homo sapiens) (UniProt P53778); experiment: Inhibition of p38g in human SKCO1 cells at 1 uM after 4 hrs using biotin labeled DLKPGNLAVNEDCELK probe by mass-spectrometric analysis relative to control; format: cell-based
[14] = biological target: Activated CDC42 kinase 1 (Homo sapiens) (UniProt Q07912); experiment: Inhibition of ACK in human SKCO1 cells at 1 uM after 4 hrs using biotin labeled TVSVAVKCLKPDVLSQPEAMDDFIR probe by mass-spectrometric analysis relative to control; format: cell-based
Sequence of Activated CDC42 kinase 1 (Homo sapiens) (Q07912 whole entry, looked up): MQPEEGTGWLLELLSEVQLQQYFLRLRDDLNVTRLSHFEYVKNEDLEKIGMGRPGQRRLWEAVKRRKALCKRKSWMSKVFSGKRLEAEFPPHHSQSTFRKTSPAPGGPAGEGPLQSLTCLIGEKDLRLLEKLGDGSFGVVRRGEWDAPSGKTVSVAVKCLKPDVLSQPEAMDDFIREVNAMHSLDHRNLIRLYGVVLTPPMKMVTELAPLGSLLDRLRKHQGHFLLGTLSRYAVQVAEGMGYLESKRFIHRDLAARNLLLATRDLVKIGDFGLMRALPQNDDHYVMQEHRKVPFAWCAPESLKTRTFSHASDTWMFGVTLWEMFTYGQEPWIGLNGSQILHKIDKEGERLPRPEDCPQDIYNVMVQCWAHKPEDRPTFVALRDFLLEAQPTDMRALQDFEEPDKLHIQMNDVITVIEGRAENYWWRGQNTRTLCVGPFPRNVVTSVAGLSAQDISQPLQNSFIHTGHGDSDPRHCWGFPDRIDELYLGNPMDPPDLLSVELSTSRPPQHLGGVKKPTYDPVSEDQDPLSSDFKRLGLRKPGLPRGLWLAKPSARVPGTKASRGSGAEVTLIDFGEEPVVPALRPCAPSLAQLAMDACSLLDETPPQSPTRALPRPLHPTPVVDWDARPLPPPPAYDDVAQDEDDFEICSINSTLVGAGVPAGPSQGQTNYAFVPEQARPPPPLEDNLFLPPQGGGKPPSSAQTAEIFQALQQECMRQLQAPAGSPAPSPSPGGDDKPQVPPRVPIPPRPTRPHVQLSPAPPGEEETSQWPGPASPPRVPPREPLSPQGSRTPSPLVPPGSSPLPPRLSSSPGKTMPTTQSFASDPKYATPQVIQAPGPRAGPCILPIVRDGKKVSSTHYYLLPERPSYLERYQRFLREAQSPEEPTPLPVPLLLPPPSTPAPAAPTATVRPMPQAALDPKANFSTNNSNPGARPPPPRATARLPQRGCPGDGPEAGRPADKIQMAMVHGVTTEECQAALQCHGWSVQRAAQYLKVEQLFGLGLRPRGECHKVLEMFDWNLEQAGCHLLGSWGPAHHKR

Sequence of Mitogen-activated protein kinase 12 (Homo sapiens) (P53778 whole entry): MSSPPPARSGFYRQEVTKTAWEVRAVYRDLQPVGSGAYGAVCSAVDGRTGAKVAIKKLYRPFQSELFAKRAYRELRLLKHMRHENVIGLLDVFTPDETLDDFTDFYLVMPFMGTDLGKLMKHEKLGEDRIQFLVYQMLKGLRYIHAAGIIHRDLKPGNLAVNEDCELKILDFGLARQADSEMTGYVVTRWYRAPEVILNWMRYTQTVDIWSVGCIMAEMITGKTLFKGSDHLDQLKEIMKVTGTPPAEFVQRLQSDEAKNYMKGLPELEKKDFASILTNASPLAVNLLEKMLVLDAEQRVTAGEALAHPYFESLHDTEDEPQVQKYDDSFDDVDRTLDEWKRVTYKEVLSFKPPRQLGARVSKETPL
Sequence of Serine/threonine-protein kinase Nek8 (Homo sapiens) (Q86SG6 whole entry, the tested form may be a part): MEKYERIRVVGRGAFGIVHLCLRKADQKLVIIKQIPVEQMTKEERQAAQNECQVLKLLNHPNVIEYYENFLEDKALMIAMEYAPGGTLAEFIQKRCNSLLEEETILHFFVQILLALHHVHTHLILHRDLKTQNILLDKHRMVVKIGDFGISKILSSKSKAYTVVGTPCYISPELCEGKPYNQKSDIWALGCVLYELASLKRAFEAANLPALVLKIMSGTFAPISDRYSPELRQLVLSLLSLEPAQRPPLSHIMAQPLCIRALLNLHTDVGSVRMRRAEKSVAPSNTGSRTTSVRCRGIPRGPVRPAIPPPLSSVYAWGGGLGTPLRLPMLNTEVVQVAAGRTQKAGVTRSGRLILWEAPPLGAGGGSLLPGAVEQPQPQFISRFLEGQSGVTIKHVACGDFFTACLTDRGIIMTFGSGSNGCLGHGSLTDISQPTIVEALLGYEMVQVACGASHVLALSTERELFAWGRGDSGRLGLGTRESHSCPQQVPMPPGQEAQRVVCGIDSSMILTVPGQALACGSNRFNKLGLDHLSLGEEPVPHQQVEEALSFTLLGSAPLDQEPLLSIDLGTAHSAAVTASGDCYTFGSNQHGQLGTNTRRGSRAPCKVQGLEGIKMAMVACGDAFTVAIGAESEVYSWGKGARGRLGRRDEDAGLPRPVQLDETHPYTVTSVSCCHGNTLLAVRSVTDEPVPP
Sequence of DNA mismatch repair protein Msh2 (Homo sapiens) (P43246 whole entry): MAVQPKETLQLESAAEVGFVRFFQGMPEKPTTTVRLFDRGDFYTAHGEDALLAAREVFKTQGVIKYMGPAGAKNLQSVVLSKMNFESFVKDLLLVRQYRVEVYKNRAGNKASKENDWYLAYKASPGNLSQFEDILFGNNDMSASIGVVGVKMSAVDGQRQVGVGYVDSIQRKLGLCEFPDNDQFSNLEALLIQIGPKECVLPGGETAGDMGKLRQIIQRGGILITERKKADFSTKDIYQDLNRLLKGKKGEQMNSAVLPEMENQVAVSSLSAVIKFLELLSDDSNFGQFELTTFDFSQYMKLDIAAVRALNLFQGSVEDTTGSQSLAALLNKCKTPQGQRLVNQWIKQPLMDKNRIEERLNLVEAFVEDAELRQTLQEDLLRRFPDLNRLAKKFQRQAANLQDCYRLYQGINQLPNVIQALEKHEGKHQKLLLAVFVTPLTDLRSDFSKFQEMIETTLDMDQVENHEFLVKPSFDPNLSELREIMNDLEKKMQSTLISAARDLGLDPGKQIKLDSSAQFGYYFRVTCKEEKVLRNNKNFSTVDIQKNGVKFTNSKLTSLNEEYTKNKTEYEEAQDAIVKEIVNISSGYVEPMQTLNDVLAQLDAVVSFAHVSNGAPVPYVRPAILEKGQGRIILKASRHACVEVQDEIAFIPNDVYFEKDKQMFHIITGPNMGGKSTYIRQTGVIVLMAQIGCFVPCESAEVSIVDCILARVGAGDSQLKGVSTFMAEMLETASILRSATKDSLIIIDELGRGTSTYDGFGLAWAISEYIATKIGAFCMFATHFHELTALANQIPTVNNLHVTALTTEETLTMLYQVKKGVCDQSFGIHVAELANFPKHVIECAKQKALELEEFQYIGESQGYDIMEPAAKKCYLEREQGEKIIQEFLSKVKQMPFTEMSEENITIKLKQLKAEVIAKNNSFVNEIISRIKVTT
Sequence of Transcription intermediary factor 1-beta (Homo sapiens) (Q13263 whole entry): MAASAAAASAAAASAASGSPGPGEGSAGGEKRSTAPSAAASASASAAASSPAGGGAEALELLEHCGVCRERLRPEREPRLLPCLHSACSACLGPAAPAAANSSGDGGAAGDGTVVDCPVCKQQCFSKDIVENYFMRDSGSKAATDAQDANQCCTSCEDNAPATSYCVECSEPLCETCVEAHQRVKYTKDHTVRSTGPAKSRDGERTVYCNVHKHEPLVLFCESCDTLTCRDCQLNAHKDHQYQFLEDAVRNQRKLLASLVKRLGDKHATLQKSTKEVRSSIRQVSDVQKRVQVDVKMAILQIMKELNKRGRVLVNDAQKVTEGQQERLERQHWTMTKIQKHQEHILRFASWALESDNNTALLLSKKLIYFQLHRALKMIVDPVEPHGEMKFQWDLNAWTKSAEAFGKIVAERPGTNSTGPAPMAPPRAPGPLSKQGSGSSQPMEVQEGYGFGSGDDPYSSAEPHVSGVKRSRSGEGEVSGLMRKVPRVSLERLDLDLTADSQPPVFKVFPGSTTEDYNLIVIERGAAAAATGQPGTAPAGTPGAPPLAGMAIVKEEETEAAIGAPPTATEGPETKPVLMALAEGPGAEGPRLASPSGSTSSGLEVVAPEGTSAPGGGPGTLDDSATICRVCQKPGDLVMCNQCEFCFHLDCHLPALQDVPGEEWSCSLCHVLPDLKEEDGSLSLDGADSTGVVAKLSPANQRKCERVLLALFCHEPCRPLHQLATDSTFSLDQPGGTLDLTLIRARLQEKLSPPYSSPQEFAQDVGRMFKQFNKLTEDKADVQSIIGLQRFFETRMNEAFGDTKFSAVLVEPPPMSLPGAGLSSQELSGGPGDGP
Sequence of Proteasome activator complex subunit 3 (Homo sapiens) (P61289 whole entry, one chain of several): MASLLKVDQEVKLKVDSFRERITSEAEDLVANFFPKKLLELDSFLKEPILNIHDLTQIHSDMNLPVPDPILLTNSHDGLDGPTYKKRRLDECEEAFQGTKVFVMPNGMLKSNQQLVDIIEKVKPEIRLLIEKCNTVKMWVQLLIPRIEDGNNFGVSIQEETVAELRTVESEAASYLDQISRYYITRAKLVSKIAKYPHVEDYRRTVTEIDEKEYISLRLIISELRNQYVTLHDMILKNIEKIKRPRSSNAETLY
Sequence of T-complex protein 1 subunit theta (Homo sapiens) (P50990 whole entry, one chain of several): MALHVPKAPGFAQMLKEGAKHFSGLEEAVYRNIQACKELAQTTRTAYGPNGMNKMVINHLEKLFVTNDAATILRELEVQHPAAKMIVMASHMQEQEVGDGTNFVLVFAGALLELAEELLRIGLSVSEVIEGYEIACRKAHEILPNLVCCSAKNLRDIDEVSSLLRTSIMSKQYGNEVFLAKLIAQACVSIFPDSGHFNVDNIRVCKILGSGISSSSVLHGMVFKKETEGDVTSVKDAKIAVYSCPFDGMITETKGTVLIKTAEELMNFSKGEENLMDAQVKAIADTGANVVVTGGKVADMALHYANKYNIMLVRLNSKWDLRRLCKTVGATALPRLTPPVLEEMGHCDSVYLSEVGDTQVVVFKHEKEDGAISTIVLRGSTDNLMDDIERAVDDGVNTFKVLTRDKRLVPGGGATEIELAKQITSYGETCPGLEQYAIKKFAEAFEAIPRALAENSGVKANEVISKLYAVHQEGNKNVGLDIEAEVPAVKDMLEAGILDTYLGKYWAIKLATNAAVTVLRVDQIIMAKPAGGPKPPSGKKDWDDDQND

SMILES: COc1cc(O)c2c(c1)/C=C/C[C@H](O)[C@H](O)C(=O)/C=C\C[C@H](C)OC2=O
inhibition [1]: 16.8% | inhibition [2]: -9.5% | Activity [3]: 74%

Activity [4]: Active | Activity [5]: Active | Activity [6]: Active | Activity [7]: Active | Activity [8]: Active | Activity [9]: Active | Activity [10]: Active | Activity [11]: Active | Activity [12]: Active
SMILES: C=CC(=O)Nc1ccccc1Nc1nc(Nc2ccc(N3CCN(CCOCCOCCOCCNC(=O)CCCC[C@@H]4SC[C@@H]5NC(=O)N[C@@H]54)CC3)cc2)ncc1Cl

SMILES: C=CC(=O)Nc1ccccc1Nc1nc(Nc2ccc(N3CCN(C)CC3)cc2)ncc1Cl
inhibition [13]: -8.5% | inhibition [14]: 45.1%
